Source: ChEMBL document CHEMBL2021913, “Synthesis and biological evaluation of some novel thiazole substituted benzotriazole derivatives” (2012)
Converted amounts (≈) assume the structure as drawn. The source made the active and inactive calls. The rule behind the calls is not given here.

Tests used:
Assay type in all cases: functional
Pseudomonas aeruginosa [1] = assay: Antimicrobial activity against Pseudomonas aeruginosa 2036 at 35 degC after 18 to 24 hrs by NCCLS method based antimicrobial assay
Candida albicans [2] = assay: Antimicrobial activity against Candida albicans 3471 at 128 ug/disc at 37 degC after 24 to 72 hrs by agar-well diffusion assay; conditions: for zone of inhibition at 128 µg/disc: read-out: DIZ
Procedure, shortened: (§1)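 Potato dextrose agar base plates overlaid with seeded agar cooled to 40 °C and inoculated with spores from 10-day cultures, final 1 × 10⁶ spores/mL. Compounds dissolved in DMSO at 128 µg/mL and applied on 6 mm filter-paper discs placed on chilled seeded medium. Nystatin positive control, DMSO negative control. Incubation 24–72 h at 37 °C. Inhibition zone diameter read by vernier caliper.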

Bacillus subtilis [3] = assay: Antimicrobial activity against Bacillus subtilis 2250 at 128 ug/disc at 35 degC after 24 hrs by agar-well diffusion assay; conditions: for zone of inhibition at 128 µg/disc: Bacillus subtilis, 2250, 24 h, read-out: DIZ
Procedure, shortened: (§2)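 Agar-well diffusion: 24 h bacterial cultures adjusted to 0.5 McFarland (1.5 × 10⁸ CFU/mL) and mixed into molten Mueller-Hinton agar before pouring. 6 mm wells punched and each filled with 50 µL of compound stock or control. Plates incubated 35 °C for 24 h. Zone of growth inhibition diameter measured with vernier caliper.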

Aspergillus niger [4] = assay: Antimicrobial activity against Aspergillus niger 545 at 128 ug/disc at 37 degC after 24 to 72 hrs by agar-well diffusion assay; conditions: in the assay text read “disc diffusion assay” for “agar-well diffusion assay”; procedure, shortened: as §1
Pseudomonas aeruginosa [5] = assay: Antimicrobial activity against Pseudomonas aeruginosa 2036 at 128 ug/disc at 35 degC after 24 hrs by agar-well diffusion assay; procedure, shortened: as §2
Staphylococcus aureus [6] = assay: Antimicrobial activity against Staphylococcus aureus 2079 at 35 degC after 18 to 24 hrs by NCCLS method based antimicrobial assay; conditions: for MBC: read-out: MBC99.9
Bacillus subtilis [7] = assay: Antimicrobial activity against Bacillus subtilis 2250 at 35 degC after 18 to 24 hrs by NCCLS method based antimicrobial assay; conditions: for MBC: read-out: MBC99.9
Aspergillus niger [8] = assay: Antimicrobial activity against Aspergillus niger 545 at 35 degC after 48 hrs by CLSI method based antimicrobial assay
Procedure, shortened: (§3)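 Broth microdilution following CLSI guidelines over 256 to 1 µg/mL. MIC90 is the lowest concentration completely inhibiting growth. For MFC, 0.1 mL from each tube spread on agar and CFU counted after 48 h at 35 °C; MFC is lowest concentration killing 99.9% of inoculum. MFC/MIC ratio calculated: […], ≤4 as fungicidal.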

Escherichia coli [9] = assay: Antimicrobial activity against Escherichia coli 2109 at 128 ug/disc at 35 degC after 24 hrs by agar-well diffusion assay; conditions: for zone of inhibition at 128 µg/disc: Escherichia coli, 2109, 24 h, read-out: DIZ; procedure, shortened: as §2
Staphylococcus aureus [10] = assay: Antimicrobial activity against Staphylococcus aureus 2079 at 128 ug/disc at 35 degC after 24 hrs by agar-well diffusion assay; conditions: for zone of inhibition at 128 µg/disc: Staphylococcus aureus, 2079, 24 h, read-out: DIZ; procedure, shortened: as §2
Candida albicans [11] = assay: Antimicrobial activity against Candida albicans 3471 at 35 degC after 48 hrs by CLSI method based antimicrobial assay; conditions: for MFC: read-out: MFC99.9; procedure, shortened: as §3
Escherichia coli [12] = assay: Antimicrobial activity against Escherichia coli 2109 at 35 degC after 18 to 24 hrs by NCCLS method based antimicrobial assay; conditions: for MBC: read-out: MBC99.9
Candida albicans [13] = assay: Ratio of MFC99.9 to MIC90 for Candida albicans 3471 at 35 degC after 48 hrs by CLSI method based antimicrobial assay; procedure, shortened: as §3

SMILES	MIC (Pseudomonas aeruginosa [1])	MIC (Staphylococcus aureus [6])	MIC (Bacillus subtilis [7])	MIC (Aspergillus niger [8])	MIC (Escherichia coli [12])	MIC (Candida albicans [11]; Candida albicans, 3471, 48 h) [µg/mL]	MBC99.9 (Pseudomonas aeruginosa [1])	zone of inhibition at 128 µg/disc (Bacillus subtilis [3]) [mm]	diameter of the inhibition zone (DIZ) (Aspergillus niger [4])	diameter of the inhibition zone (DIZ) (Pseudomonas aeruginosa [5])	MBC (Staphylococcus aureus [6]) [µg/mL]	MBC (Bacillus subtilis [7]) [µg/mL]	MFC99.9 (Aspergillus niger [8])	zone of inhibition at 128 µg/disc (Staphylococcus aureus [10]) [mm]	zone of inhibition at 128 µg/disc (Candida albicans [2]) [mm]	Ratio (Candida albicans [13])	MFC (Candida albicans [11]; Candida albicans, 3471, 48 h) [µg/mL]	zone of inhibition at 128 µg/disc (Escherichia coli [9]) [mm]	MBC (Escherichia coli [12]) [µg/mL]	diameter of the inhibition zone (DIZ) (Bacillus subtilis [3])	also measured
FC(F)(F)c1cc(-c2csc(N/N=C(/Cn3nnc4ccccc43)c3ccc(Br)cc3)n2)cc(C(F)(F)F)c1	inactive	64 µg/mL (≈ 102 µM)	64 µg/mL (≈ 102 µM)	inactive	inactive		inactive	20.3	inactive	inactive	64 (≈ 102 µM)	128 (≈ 205 µM)	inactive	22.1							diameter of the inhibition zone (DIZ) (Candida albicans [2]): inactive; diameter of the inhibition zone (DIZ) (Escherichia coli [9]): inactive; MFC99.9 (Candida albicans [11]): inactive; MIC (Candida albicans [11]): inactive; MBC99.9 (Escherichia coli [12]): inactive
O=C(N[C@H](CO)[C@H](O)c1ccc([N+](=O)[O-])cc1)C(Cl)Cl [CHLORAMPHENICOL]								29.2			32 (≈ 99 µM)	32 (≈ 99 µM)		31.4				27.6	32 (≈ 99 µM)		MBC (Pseudomonas aeruginosa [1]; read-out: MBC99.9): 32 µg/mL (≈ 99 µM); zone of inhibition at 128 µg/disc (Pseudomonas aeruginosa [5]; Pseudomonas aeruginosa, 2036, 24 h, read-out: DIZ): 23.9 mm
FC(F)(F)c1cc(-c2csc(N/N=C(/Cn3nnc4ccccc43)c3ccc(Cl)cc3)n2)cc(C(F)(F)F)c1	inactive	inactive	inactive		32 µg/mL (≈ 55.1 µM)	64 (≈ 110 µM)	inactive		inactive	inactive			inactive		13.7	2	128 (≈ 220 µM)	21.1	64 (≈ 110 µM)	inactive	MBC99.9 (Staphylococcus aureus [6]): inactive; MBC99.9 (Bacillus subtilis [7]): inactive; diameter of the inhibition zone (DIZ) (Staphylococcus aureus [10]): inactive
O=[N+]([O-])c1ccc(-c2csc(N/N=C(/Cn3nnc4ccccc43)c3cc(C(F)(F)F)cc(C(F)(F)F)c3)n2)cc1	inactive	inactive	inactive	inactive	128 µg/mL (≈ 216 µM)		inactive		inactive	inactive			inactive					13.1	256 (≈ 433 µM)	inactive	diameter of the inhibition zone (DIZ) (Candida albicans [2]): inactive; MBC99.9 (Staphylococcus aureus [6]): inactive; MBC99.9 (Bacillus subtilis [7]): inactive; diameter of the inhibition zone (DIZ) (Staphylococcus aureus [10]): inactive; MFC99.9 (Candida albicans [11]): inactive; MIC (Candida albicans [11]): inactive

Continued, in another order:

MIC (Pseudomonas aeruginosa [1])	MIC (Staphylococcus aureus [6])	MIC (Bacillus subtilis [7])	MIC (Aspergillus niger [8])	MIC (Escherichia coli [12])	MIC (Candida albicans [11]; Candida albicans, 3471, 48 h) [µg/mL]	SMILES	MBC99.9 (Pseudomonas aeruginosa [1])	zone of inhibition at 128 µg/disc (Bacillus subtilis [3]) [mm]	diameter of the inhibition zone (DIZ) (Aspergillus niger [4])	diameter of the inhibition zone (DIZ) (Pseudomonas aeruginosa [5])	MBC (Staphylococcus aureus [6]) [µg/mL]	MBC (Bacillus subtilis [7]) [µg/mL]	MFC99.9 (Aspergillus niger [8])	zone of inhibition at 128 µg/disc (Staphylococcus aureus [10]) [mm]	zone of inhibition at 128 µg/disc (Candida albicans [2]) [mm]	Ratio (Candida albicans [13])	MFC (Candida albicans [11]; Candida albicans, 3471, 48 h) [µg/mL]	zone of inhibition at 128 µg/disc (Escherichia coli [9]) [mm]	MBC (Escherichia coli [12]) [µg/mL]	diameter of the inhibition zone (DIZ) (Bacillus subtilis [3])	also measured
inactive	64 µg/mL (≈ 120 µM)	128 µg/mL (≈ 240 µM)	inactive	inactive	32 (≈ 59.9 µM)	O=[N+]([O-])c1ccc(/C(Cn2nnc3ccccc32)=N\Nc2nc(-c3ccc(Br)cc3)cs2)cc1	inactive	15.3	inactive	inactive	128 (≈ 240 µM)	256 (≈ 479 µM)	inactive	22.6	17.3	2	64 (≈ 120 µM)				MBC99.9 (Escherichia coli [12]): inactive
inactive	inactive	inactive	inactive	128 µg/mL (≈ 256 µM)	64 (≈ 128 µM)	O=[N+]([O-])c1ccc(/C(Cn2nnc3ccccc32)=N\Nc2nc(-c3ccc([N+](=O)[O-])cc3)cs2)cc1	inactive		inactive	inactive			inactive		14.3	2	128 (≈ 256 µM)	17.5	256 (≈ 511 µM)	inactive	MBC99.9 (Staphylococcus aureus [6]): inactive; MBC99.9 (Bacillus subtilis [7]): inactive; diameter of the inhibition zone (DIZ) (Staphylococcus aureus [10]): inactive
